These results are taken from ChEMBL document CHEMBL6177989, “Development of Diaryl Hydrazones for Alleviation of Mitochondrial Oxidative Stress in Preeclampsia” (2025).

Calls of active or inactive are those of the source. The rule behind the calls is not given here.

The nature of assay [1]: Antioxidant activity assessed as trolox equivalent of ABTS radical scavenging activity at […] measured up to 12 mins by absorbance based analysis. Type of assay: functional. In a few lines: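 ABTS radical generated 12–24 h before assay; compounds tested at 500 μM final antioxidant concentration; absorbance read on plate reader at 25 °C. Percent scavenging standardized to Trolox scavenging to give Trolox equivalents; mean ± SD of three independent repeats.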

A short description of assay [2]: Antioxidant activity assessed as trolox equivalent of ORAC radical scavenging activity […] measured every 2 mins for 60 mins by UV-Vis / fluorescence plate reader based analysis. In kind it is functional. A digest of the protocol: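 ORAC: fluorescein with AAPH, fluorescence read 30 times; net AUC relative to AAPH control and no-AAPH maximum. Compounds at 80 μM; Trolox calibration (3.125–100 μM) of percent scavenging vs ln concentration gives Trolox equivalent concentration. 25 °C; mean ± SD, three independent repeats.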

The nature of assay [3]: Antioxidant activity assessed as trolox equivalent of DPPH radical scavenging activity […] measured every 15 mins for 60 mins by absorbance based assay. Type of assay: functional. In a few lines:
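DPPH radical scavenging by absorbance at 25 °C, compounds at 200 μM antioxidant concentration. Percent scavenging from control vs sample absorbance; 60 min value divided by 60 min Trolox value to give Trolox equivalents. Mean ± SD, four independent repeats.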
Background: Loss of DPPH colour is used to gauge radical scavenging.

The subject of another assay is HTR-8/SVneo. As to the kind of experiment: Antioxidant activity in H2O2 induced human HTR-8/SVneo cells assessed as reduction in sFLT-1 protein expression at 0.1 to 50 uM preincubated for 30 mins followed by H2O2 addition and measured after 20 hrs by ELISA method. In kind it is functional, cell-based. The conditions noted are these: dose 0.1-50 µM, time 20.5 hrs. In a few lines:
(§1)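 HTR-8/SVneo cells in RPMI with 5% FBS, 37 °C, 5% CO2, pretreated 30 min with 0.1–50 μM compound, then 100 μM H2O2 for 20 h with compound present throughout. Supernatant sFLT-1 measured by human VEGFR1 ELISA; MitoTEMPO as reference antioxidant; 5 repeat experiments.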
In general terms: In an ELISA, binding on a coated surface is turned into a signal by an enzyme label.

Assay [4] in a line: Antioxidant activity in H2O2 induced human HTR-8/SVneo cells assessed as reduction in mitochondrial derived ROS production at 50 uM preincubated for 30 mins followed by H2O2 addition and measured after 20 hrs by MitoSOX red staining based immunofluorescence analysis relative to control. Type of assay: functional. Set-up: scale not given: the % may be the effect or the level left. To be noted: time 20.5 hrs. In a few lines: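 HTR8 cells pretreated 30 min with 50 μM compound, then 100 μM H2O2 for 20 h. Mitochondrial superoxide imaged with MitoSOX Red by fluorescence microscopy at 20×; OD per cell surface area over 3 high-power fields per sample, n = 4 per group; median [IQR], Mann–Whitney U test.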

Assay [5] in a line: Antioxidant activity in H2O2 induced human HTR-8/SVneo cells assessed as reduction in sFLT-1 protein expression at 0.1 to 50 uM preincubated for 30 mins followed by H2O2 addition and measured after 20 hrs by ELISA method relative to MitoTEMPO. Type of assay: functional. On the set-up: scale not given: the % may be the effect or the level left. The conditions noted are these: dose 0.1-50 µM, time 20.5 hrs. A digest of the protocol: as §1

Regarding `COc1ccc(N/N=C/c2ccc(/C=N/Nc3ccc(OC)cc3)cc2)cc1`, the result in assay [1], in assay [2] and in assay [3] was Active.
In the case of `C/C(=N\Nc1cc(C)ccc1C)c1ccc([N+](=O)[O-])cc1`, the Activity entry in assay [1] and in assay [3] was “Weak_effect” throughout. Besides, the result in assay [2] was Active.
Regarding `Cc1ccc(C)c(N/N=C/c2ccc3ccccc3c2)c1`, the outcome in assay [1], in assay [2] and in assay [3] was Active.
Turning to `CN(C)c1ccc(/C=N/Nc2ccc(C(F)(F)F)cc2)cc1`, the outcome (in assay [1]; in assay [2]; in assay [3]; in the assay on HTR-8/SVneo) was Active.
For the compound `C/C(=N\Nc1ccccc1)c1ccc(Cl)cc1`, the result in assay [1], in assay [2] and in assay [3] was Active.
Turning to `FC(F)(F)c1ccccc1N/N=C/c1c2ccccc2cc2ccccc12`, the result in assay [1] and in assay [3] was Active. Moreover, the Activity entry in assay [2] is “Weak_effect”.
Consider `CN(C)c1ccc(/C=N/Nc2ccccc2C(F)(F)F)cc1`, for which the outcome (in assay [1]; in assay [2]; in assay [3]; in the assay on HTR-8/SVneo) was Active.
`CN(C)c1ccc(/C=N/Nc2cccc(C(F)(F)F)c2)cc1`: the outcome (in assay [1]; in assay [2]; in assay [3]; in the assay on HTR-8/SVneo) was Active. Further, the values for the Activity in assay [4] and in assay [5] were 50% and 10%, respectively.
As to `Fc1c(F)c(F)c(/C=N/Nc2ccc(C(F)(F)F)cc2)c(F)c1F`, the outcome (in assay [1]; in assay [2]; in assay [3]; in the assay with HTR-8/SVneo) was Active.
`O=[N+]([O-])c1ccc(/C=N/Nc2cccc(C(F)(F)F)c2)cc1`: the result (in assay [1]; in assay [2]; in assay [3]; with HTR-8/SVneo) was Active.
For `C(=N\Nc1ccccc1)/c1ccc2ccccc2c1`, the outcome in assay [1], in assay [2] and in assay [3] was Active.
With `COc1ccc(N/N=C/c2ccc([N+](=O)[O-])cc2)cc1`, in assay [2], the result was Active.
For `COc1ccc(N/N=C/c2ccc3ccccc3c2)cc1`, the result in assay [1], in assay [2] and in assay [3] was Active.
For the compound `FC(F)(F)c1cccc(N/N=C/c2ccc(/C=N/Nc3cccc(C(F)(F)F)c3)cc2)c1`, the outcome (in assay [1]; in assay [2]; in assay [3]; with HTR-8/SVneo) was Active.
On to `C/C(=N\Nc1ccccc1)c1ccc(C)cc1`, for which the result in assay [1], in assay [2] and in assay [3] was Active.
Turning to `COc1ccc(/C=N/Nc2cccc(C(F)(F)F)c2)cc1OC`, the result (in assay [1]; in assay [2]; in assay [3]; with HTR-8/SVneo) was Active. The Activity in assay [5] came to 10%.
In the case of `Clc1ccc(N/N=C/c2ccc3ccccc3c2)cc1`, the result in assay [1] and in assay [3] was Active.
Turning to `COc1ccc(/C=N/Nc2ccc(C(F)(F)F)cc2)c(O)c1`, the outcome (in assay [1]; in assay [2]; in assay [3]; in the assay with HTR-8/SVneo) was Active.
Consider `O=[N+]([O-])c1cccc(N/N=C/c2ccc3ccccc3c2)c1`, for which the result in assay [1] and in assay [3] was Active. For the same compound, in assay [2], the Activity result is “Weak_effect”.
Turning to `COc1ccc(N/N=C(\C)c2cc3ccc(OC)cc3oc2=O)cc1`, the result in assay [1], in assay [2] and in assay [3] was Active.
For `C(=N\Nc1ccccc1)/c1c[nH]c2ccccc12`, the result in assay [1], in assay [2] and in assay [3] was Active.
As to `C/C(=N\Nc1cc(C)ccc1C)c1cccc([N+](=O)[O-])c1`, the Activity result in assay [1] and in assay [3] was “Weak_effect” each time. Moreover, the outcome in assay [2] was Active.
Consider `COc1ccc(/C(C)=N/Nc2ccccc2)c(O)c1`, for which the result in assay [1], in assay [2] and in assay [3] was Active.
On to `COc1ccc(N/N=C(\C)c2ccc([N+](=O)[O-])cc2)cc1`, for which the Activity entry in assay [1] and in assay [3] was “Weak_effect” each time. In addition, the result in assay [2] was Active.
